From ChEMBL document CHEMBL4145685, “Development of Second-Generation CDK2 Inhibitors for the Prevention of Cisplatin-Induced Hearing Loss” (J Med Chem, 2018)
Converted amounts (≈) assume the structure as drawn. The source made the active and inactive calls.

Key:
[1] = tested on: Mus musculus; test: Toxicity in adult FVB mouse at 2 to 50 uM dosed to each left ear by transtympanic injection after 15 days; type: organism-based; conditions: in vivo, other, 360 h
Summary of the method: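 Adult FVB mice, blinded and randomized, received transtympanic left-ear 2, 10 or 50 μM compound or vehicle (PBS + 0.5% DMSO, 5 μL). Dosing was a single injection, or two injections 24 h apart in one series. Three to four mice per group. ABRs were recorded at 8, 16, 32 kHz after 15 days.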

[2] = tested on: Mus musculus; test: (§1) Protection against cisplatin-induced ototoxicity in adult FVB mouse assessed as reduction in auditory brainstem response threshold elevation by measuring ABR threshold shits at 32 kHz dosed at 50 uM administered to each left ear by transtympanic injection dosed 1 hr before cisplatin injection and measured after 15 days; type: functional
Summary of the method: (§2)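 P30 FVB mice under isoflurane got a single 5 μL transtympanic injection (50 μM in saline with 0.5% DMSO, or vehicle) into the left ear. Cisplatin was given i.p. 1 h later. Closed-field left-ear ABR thresholds were taken before treatment and at day 15. Shift is post minus pre. Mice losing <10% bodyweight were excluded. Mean ± SEM, paired 2-tailed t-test.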

[3] = tested on: Mus musculus; test: Protection against cisplatin-induced ototoxicity in adult FVB mouse assessed as reduction in outer hair cell loss in middle basal turn at 32 kHz dosed at 50 uM administered to each left ear by transtympanic injection dosed 1 hr before cisplatin injection and measured after 15 days; type: functional, organism-based
Summary of the method: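 After day-15 ABR, cochleae were harvested from transtympanically dosed, cisplatin-treated adult FVB mice. Organ of Corti was stained with phalloidin, anti-parvalbumin and DAPI. OHCs were counted per 160 μm in the 32-kHz (middle basal turn) region. Mean ± SEM, paired 2-tailed t-test.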

[4] = tested on: Mus musculus; test: Protection against cisplatin-induced ototoxicity in adult FVB mouse assessed as hearing thresholds at 32 kHz dosed at 50 uM administered to each left ear by transtympanic injection dosed 1 hr before cisplatin injection and measured after 15 days; type: functional, organism-based
Summary of the method: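 P30 FVB mice under isoflurane received 5 μL compound in PBS + 0.5% DMSO into the left ear by transtympanic 33-gauge cannula; vehicle controls matched. Cisplatin i.p. 1 h later; one regimen added a second injection 24 h after cisplatin. Left-ear closed-field ABR thresholds at 8, 16, 32 kHz were taken before treatment and at day 15. Threshold shift is reported as mean ± SEM, paired 2-tailed t-test. Mice losing <10% bodyweight were excluded.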

[5] = biological target: Glycogen synthase kinase-3 alpha (Homo sapiens) (UniProt P49840); test: Inhibition of human full length GSK3alpha expressed in bacterial expression system at 1 uM
Glycogen synthase kinase-3 alpha (Homo sapiens), sequence (P49840 2-483 limits assumed): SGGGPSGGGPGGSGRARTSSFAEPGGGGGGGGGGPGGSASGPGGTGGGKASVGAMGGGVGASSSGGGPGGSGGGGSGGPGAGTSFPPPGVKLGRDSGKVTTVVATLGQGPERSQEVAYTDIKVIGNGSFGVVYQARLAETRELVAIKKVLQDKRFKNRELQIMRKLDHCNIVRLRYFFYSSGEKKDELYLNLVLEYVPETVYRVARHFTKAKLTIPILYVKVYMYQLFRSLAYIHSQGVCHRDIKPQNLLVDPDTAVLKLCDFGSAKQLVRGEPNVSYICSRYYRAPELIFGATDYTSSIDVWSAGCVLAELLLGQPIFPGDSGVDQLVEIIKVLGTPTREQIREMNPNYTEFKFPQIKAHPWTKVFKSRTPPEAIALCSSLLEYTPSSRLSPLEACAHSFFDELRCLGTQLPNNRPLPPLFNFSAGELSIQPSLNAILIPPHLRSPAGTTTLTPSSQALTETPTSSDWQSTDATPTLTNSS
Summary of the method: (§3)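 Competition binding screen at 1 μM over a 468-kinase panel. Kinases were T7-phage-tagged (grown in E. coli BL21-derived host) or produced in HEK-293 cells with DNA tags. They bound to immobilized biotinylated ligand beads with compound for 1 h at room temperature in SeaBlock/PBS/Tween/DTT buffer. Eluted kinase was quantified by qPCR.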

[6] = biological target: Glycogen synthase kinase-3 beta (Homo sapiens) (UniProt P49841); test: Inhibition of human full length GSK3beta expressed in mammalian expression system at 1 uM; summary of the method: as §3
Glycogen synthase kinase-3 beta (Homo sapiens), sequence (P49841 whole entry, looked up): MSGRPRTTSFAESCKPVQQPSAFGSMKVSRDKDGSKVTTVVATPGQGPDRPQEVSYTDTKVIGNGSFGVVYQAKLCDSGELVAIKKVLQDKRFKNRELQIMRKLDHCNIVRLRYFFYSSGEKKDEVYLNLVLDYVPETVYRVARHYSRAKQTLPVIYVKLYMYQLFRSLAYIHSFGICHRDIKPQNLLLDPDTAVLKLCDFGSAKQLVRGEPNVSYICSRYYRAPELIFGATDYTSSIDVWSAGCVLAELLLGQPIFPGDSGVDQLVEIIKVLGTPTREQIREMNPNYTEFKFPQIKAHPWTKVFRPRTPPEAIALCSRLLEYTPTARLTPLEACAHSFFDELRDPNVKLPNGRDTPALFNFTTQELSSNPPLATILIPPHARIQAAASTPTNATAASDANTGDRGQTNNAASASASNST

[7] = biological target: Cyclin-dependent kinase 7 (Homo sapiens) (UniProt P50613); test: Inhibition of human full length CDK7 expressed in mammalian expression system at 1 uM; summary of the method: as §3
Cyclin-dependent kinase 7 (Homo sapiens), sequence (P50613 whole entry): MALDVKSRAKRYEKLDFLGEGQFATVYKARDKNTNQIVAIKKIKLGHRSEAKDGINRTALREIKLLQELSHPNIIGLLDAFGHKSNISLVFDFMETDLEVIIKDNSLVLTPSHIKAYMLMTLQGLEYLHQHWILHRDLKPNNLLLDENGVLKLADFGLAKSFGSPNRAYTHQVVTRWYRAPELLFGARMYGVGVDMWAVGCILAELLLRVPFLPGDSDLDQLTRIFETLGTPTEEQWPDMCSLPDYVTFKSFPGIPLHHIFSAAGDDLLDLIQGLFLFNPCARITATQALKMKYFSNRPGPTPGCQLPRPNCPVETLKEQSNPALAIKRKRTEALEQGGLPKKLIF

[8] = Solubility of the compound in citrate phosphate buffered saline incubated for 18 hrs by UV spectroscopy; type: physicochemical; conditions: buffer
Summary of the method: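 A 10 mM DMSO stock was diluted into buffer and held 18 h at room temperature. It was then filtered and mixed 1:1 with 1-propanol. UV spectrum (250–500 nm) AUC was compared with a reference of stock in 1-propanol/isotonic citrate PBS. Triplicate.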

[9] = Protection against cisplatin-induced cell death in neonatal mouse HEI-OC1 cells assessed as reduction in caspase-3/7 activity; type: functional
[10] = tested on: Spiral organ of cochlea; test: Protection against cisplatin-induced toxicity in P3 mouse cochlear explants assessed as increase in outer hair cell count at 150 nM incubated for 24 hrs by phalloidin staining based confocal microscopy; type: functional, tissue-based
Summary of the method: (§4)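 P3 FVB mouse cochleae were cultured on filters in DMEM with 1% FBS and 50 μg/mL ampicillin, 37 °C, 5% CO2, for 1 d. They were pretreated with compound 1 h, then given cisplatin 150 μM plus compound for 1 d. Fixed in 4% PFA, phalloidin-stained, confocal imaged. OHCs counted per 160 μm; medium-only = full protection, cisplatin-only = none.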

[11] = tested on: Spiral organ of cochlea; test: Protection against cisplatin-induced toxicity in P3 mouse cochlear explants assessed as increase in outer hair cell count at 100 to 500 nM incubated for 24 hrs by phalloidin staining based confocal microscopy; type: functional, tissue-based; summary of the method: as §4
[12] = tested on: Spiral organ of cochlea; test: Protection against cisplatin-induced toxicity in P3 mouse cochlear explants assessed as increase in outer hair cell count incubated for 24 hrs by phalloidin staining based confocal microscopy; type: functional, tissue-based
[13] = biological target: CDK2/Cyclin A2 (Homo sapiens, UniProt P24941); test: Inhibition of C-terminal His6-tagged human full length CDK2/N-terminal GST-tagged human full length Cyclin A using histone H1 and [gamma-32P]-ATP incubated for 30 mins by phosphorimage based assay; type: protein-complex assay
[14] = tested on: Mus musculus; test: as §1, with “16” for “32”; type: functional; summary of the method: as §2
[15] = Mus musculus, HEI-OC1, read-out: EC50

Compound | EC50 [9] | EC50 [9, 15] [µM] | also measured
Cc1ncc(-c2ccnc(Nc3ccc(S(C)(=O)=O)cc3)n2)n1C(C)C [AZD-5438] |  |  | Activity [1]: Non-Toxic; Activity [2]: 14 dB; Activity [3]: Active; Activity [4]: Active; inhibition [5]: Active; inhibition [6]: Active; inhibition [7]: Active; solubility [8]: 68.8 µM (≈ 25.6 µg/mL)
Cn1ncc(NC(=O)c2ccc(Cl)cc2Cl)c1C(=O)NCc1ccco1 | Not Active |  | 
O=C(NCC1CC1)c1n[nH]cc1NC(=O)c1c(F)cccc1F |  | 0.044 | Activity [10]: inactive
CCCNC(=O)c1c(NC(=O)c2cc(S(=O)(=O)N(C)C)c(Cl)cc2Cl)cnn1C | Not Active |  | 
O=C(Nc1ccc(F)cc1)c1n[nH]cc1NC(=O)C1CCCCC1 |  | > 32.2 | 
O=C(NC1CCNCC1)c1n[nH]cc1NC(=O)c1c(Cl)cccc1Cl |  |  | Activity [11]: inactive; inhibition [5]: Active; inhibition [6]: Active; inhibition [7]: Active
CCn1cc(NC(=O)c2ccccc2Cl)c(C(=O)NCC(C)C)n1 | Not Active |  | 
COc1cccc(F)c1C(=O)Nc1c[nH]nc1C(=O)NC1CCNCC1 |  | > 37.2 | 
O=C(N[C@H]1CCCNC1)c1n[nH]cc1NC(=O)c1c(F)cccc1F |  | > 37.9 | 
O=C(Nc1c[nH]nc1C(=O)Nc1ccc(F)cc1)c1ccccc1 |  | > 33.2 | 
NS(=O)(=O)c1ccc(CCNc2nccc(-c3ccccn3)n2)cc1 | Not Active |  | 
N#Cc1ccc2c(c1)/C(=C1/C=CC(CN3CCOCC3)=CN1)C(=O)N2 |  | 3.63 | EC50 [12]: 15 µM
CC[C@H](CO)Nc1nc(NCc2ccccc2O)c2ncn(C(C)C)c2n1 [OLOMOUCINE II] |  | 0.595 | EC50 [12]: 3 µM
O=C(NC1CCN(C(=O)c2c(Cl)cccc2Cl)CC1)c1n[nH]cc1NC(=O)c1c(Cl)cccc1Cl |  | 0.459 | IC50 [13]: 0.76 µM; Activity [10]: inactive
CCn1cc(NC(=O)c2ccc(COCC(F)(F)F)cc2)c(C(=O)NCC(C)C)n1 |  | 6.75 | IC50 [13]: > 10 µM
Cc1nc(-c2ccnc(N)n2)cn1Cc1c(Cl)cccc1Cl | Not Active |  | 
O=C(NC1CCCCC1)c1n[nH]cc1NC(=O)c1c(F)cccc1F |  | > 27.3 | 
COc1ccc2c(c1)/C(=C/c1cnc[nH]1)C(=O)N2 [SU-9516] |  | 1.59 | EC50 [12]: 6 µM
Cn1cc(NC(=O)c2c(Cl)cccc2Cl)c(C(=O)NC2CCN(C(=O)c3c(Cl)cccc3Cl)CC2)n1 |  | > 49.4 | IC50 [13]: > 10 µM
O=C(NC1CCNCC1)c1n[nH]cc1NC(=O)c1c(F)cccc1F |  | 22.5 | 
CCC(Nc1nccc(-c2ccccn2)n1)c1ccc(S(C)(=O)=O)cc1 (configuration not stated) | Not Active |  | 
Cn1ncc(NC(=O)c2n[nH]cc2Cl)c1C(=O)N1CCCCC1 | Not Active |  | 
CCCNC(=O)c1c(NC(=O)c2ccc(Cl)cc2Cl)cnn1C | Not Active |  | 
CCn1ccnc1CN(C)c1nccc(-c2ccc(C)nc2C)n1 | Not Active |  | 
NS(=O)(=O)c1ccc(CNc2nccc(-c3ccccn3)n2)cc1 | Not Active |  | 
CCCNC(=O)c1c(NC(=O)c2cc(S(=O)(=O)N3CCCC3)c(Cl)cc2Cl)cnn1C | Not Active |  | 

Compound | EC50 [9] | EC50 [9, 15] [µM] | also measured
Cc1ccc(-c2ccnc(NCC(C)n3nc(C)cc3C)n2)c(C)n1 (configuration not stated) | Not Active |  | 
Cn1ncc(NC(=O)c2ccccc2Cl)c1C(=O)N1CCCCC1 | Not Active |  | 
CCCNC(=O)c1c(NC(=O)c2ccccc2Cl)cnn1C | Not Active |  | 
CC(C)CNC(=O)c1c(NC(=O)c2ccc(COCC(F)(F)C(F)F)cc2)cnn1C | Not Active |  | 
O=C1Cc2c([nH]c3ccc(Br)cc23)-c2ccccc2N1 [KENPAULLONE] |  | 0.349 | EC50 [12]: 0.15 µM; inhibition [5]: Active; inhibition [6]: Active; inhibition [7]: Active
O=C(N[C@H]1CC[C@H](O)CC1)c1n[nH]cc1NC(=O)c1c(F)cccc1F |  |  | Activity [10]: Active; Activity [1]: Non-Toxic; Activity [14]: 10 dB; Activity [3]: inactive; inhibition [5]: Active; inhibition [6]: Active; inhibition [7]: Active
Cn1cc(NC(=O)c2ccc(Cl)cc2Cl)c(C(=O)NCCc2ccco2)n1 | Not Active |  | 
Cc1[nH]nc(C(N)=O)c1NC(=O)C(C)NC(=O)c1ccc(Cl)cc1 (configuration not stated) | Not Active |  | 
CN[C@@H]1CCN(C(=O)c2ccc(Nc3ncc(F)c(-c4cnc(C)n4C(C)C)n3)cc2)C1 | Not Active |  | 
O=C(Nc1ccc(F)cc1)c1n[nH]cc1NC(=O)c1c(F)cccc1F |  |  | Activity [10]: inactive
Cc1ccc(C(=O)Nc2c(C(=O)N(C)C)nn(C)c2C)cc1 | Not Active |  | 
Cc1[nH]nc(C(N)=O)c1NC(=O)c1cc(F)cc(Br)c1 | Not Active |  | 
c1ccc(Nc2nccc(-c3ccccn3)n2)cc1 | Not Active |  | 
N[C@H]1CC[C@H](NC(=O)c2n[nH]cc2NC(=O)c2c(F)cccc2F)CC1 |  | > 33.5 | 
CNC(=O)c1nn(C)cc1NC(=O)c1ccccc1Cl | Not Active |  | 
CCn1cc(NC(=O)c2ccc(Cl)cc2Cl)c(C(=O)Nc2ccccc2)n1 |  | 31.1 | IC50 [13]: > 10 µM
CCn1cc(NC(=O)c2c(F)cccc2F)c(C(=O)NCC(C)C)n1 | Not Active |  | 
Cc1cc(Br)ccc1C(=O)Nc1c(C(N)=O)n[nH]c1C | Not Active |  | 
O=C(Cc1ccccc1)Nc1c[nH]nc1C(=O)Nc1ccc(F)cc1 |  | > 32.7 | 
CN(Cc1nccn1Cc1ccccc1)c1nccc(-c2ccccn2)n1 | Not Active |  | 
O=C(NC1CCNCC1)c1n[nH]cc1NC(=O)c1c(F)cc(F)cc1F |  | > 30.9 | 
NS(=O)(=O)c1ccc(N/N=C2\C(=O)Nc3ccc(Br)cc32)cc1 |  | 0.127 | EC50 [12]: 1 µM
Cc1[nH]nc(C(N)=O)c1NC(=O)c1cc(F)c(F)c(F)c1 | Not Active |  | 
Cc1[nH]nc(C(N)=O)c1NC(=O)c1ccc(OCC2CC2)cc1 | Not Active |  | 
CCn1cc(NC(=O)c2ccc(Cn3cc(Cl)cn3)cc2)c(C(=O)NC2CCCC2)n1 |  | 5.04 | IC50 [13]: > 10 µM
